Assay results reported in ChEMBL document CHEMBL1759907, “Identification and optimization of tetrahydro-2H-3-benzazepin-2-ones as squalene synthase inhibitors” (Bioorg Med Chem Lett, 2011).

Legend:
Squalene synthase = molecular target: T1, Squalene synthase (Homo sapiens, UniProt P37268); experiment: Inhibition of squalene synthase assessed as conversion of […] to [3H]squalene after 10 mins by scintillation counting
T1 sequence (P37268 whole entry): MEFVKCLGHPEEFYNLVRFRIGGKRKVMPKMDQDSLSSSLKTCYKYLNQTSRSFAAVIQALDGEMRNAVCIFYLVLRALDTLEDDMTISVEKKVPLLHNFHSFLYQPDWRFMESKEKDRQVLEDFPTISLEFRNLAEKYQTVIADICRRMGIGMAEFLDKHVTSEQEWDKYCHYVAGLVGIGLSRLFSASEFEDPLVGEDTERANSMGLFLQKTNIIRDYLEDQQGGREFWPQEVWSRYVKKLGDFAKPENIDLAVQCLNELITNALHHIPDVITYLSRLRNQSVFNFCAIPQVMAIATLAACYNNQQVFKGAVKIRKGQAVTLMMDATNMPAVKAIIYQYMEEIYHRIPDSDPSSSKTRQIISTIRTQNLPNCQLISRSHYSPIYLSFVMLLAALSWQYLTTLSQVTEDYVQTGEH
How it was run: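 Reaction started with farnesyl pyrophosphate plus 0.2 nM trans,trans-[1-3H]-FPP and run for 10 min at 37 °C. Extracted with chloroform/methanol/5 N NaOH, adjusted to 2 mM squalene; organic phase counted by scintillation. Mean of three experiments.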

[1] = Metabolic stability in human liver microsomes assessed as compound remaining after 60 mins; type: ADME, Microsome; conditions: read-out: Stability
Mus musculus = experiment: Inhibition of hepatic cholesterol biosynthesis in NMRI mouse at 3 mg/kg, po administered 1 hr before administering [14C]mevalonate as substrate measured after 10 mins; type: functional

SMILES | IC50 (Squalene synthase) [nM] | remaining at 1 h [1] [%] | inhibition in vivo at 3 mg/kg (Mus musculus) [%]
CC(C)C[C@H]1C(=O)N(CC(=O)N2CCC(CC(=O)O)CC2)C[C@H](c2ccccc2Cl)c2cc(Cl)ccc21 (racemic) | 1400 | 70 | 25
CC(C)C[C@H]1C(=O)N(CC(=O)O)C[C@H](c2ccccc2Cl)c2ccccc21 (racemic) | > 20000 |  | 
CC(C)C[C@H]1C(=O)N(CC(=O)O)C[C@H](c2ccccc2Cl)c2cc(F)ccc21 (racemic) | > 20000 |  | 
Cc1ccc2c(c1)[C@@H](c1ccccc1Cl)CN(CC(=O)O)C(=O)[C@@H]2CC(C)C (racemic) | > 20000 |  | 
CC(C)C[C@H]1C(=O)N(CC(=O)O)C[C@H](c2ccccc2Br)c2cc(Cl)ccc21 (racemic) | 2200 |  | 
COc1cccc([C@@H]2CN(CC(=O)N3CCC(C(=O)O)CC3)C(=O)[C@H](CC(C)C)c3ccc(Cl)cc32)c1OC | 220 | 89 | 47
COc1ccccc1[C@H]1CN(CC(=O)N2CCC(C(=O)O)CC2)C(=O)[C@H](CC(C)C)c2ccc(Cl)cc21 (racemic) | 500 | 72 | 39
C=C(C)C[C@H]1C(=O)N(CC(=O)O)C[C@H](c2ccccc2Cl)c2cc(Cl)ccc21 (racemic) | 5500 |  | 
COc1cccc([C@H]2CN(CC(=O)O)C(=O)[C@H](CC(C)C)c3ccc(Cl)cc32)c1OC (racemic) | 1200 |  | 
CC(C)C[C@H]1C(=O)N(CC(=O)O)C[C@H](c2ccccc2Cl)c2cc(Cl)ccc21 (racemic) | 3300 | 60 | 
CC(C)C[C@H]1C(=O)N(CC(=O)NCCCCCC(=O)O)C[C@H](c2ccccc2Cl)c2cc(Cl)ccc21 (racemic) | 2400 |  | 
CC(C)(O)C[C@H]1C(=O)N(CC(=O)O)C[C@H](c2ccccc2Cl)c2cc(Cl)ccc21 (racemic) | > 20000 |  | 
COc1ccccc1[C@H]1CN(CC(=O)O)C(=O)[C@H](CC(C)C)c2ccc(Cl)cc21 (racemic) | 1900 |  | 
O=C(O)CN1C[C@H](c2ccccc2Cl)c2cc(Cl)ccc2[C@@H](Cc2ccccc2)C1=O (racemic) | > 20000 |  | 
CC(C)C[C@H]1C(=O)N(CC(=O)N2CCC(C(=O)O)CC2)C[C@H](c2ccccc2Cl)c2cc(Cl)ccc21 (racemic) | 930 | 53 | 25
COc1cccc([C@H]2CN(CC(=O)N3CCC(C(=O)O)CC3)C(=O)[C@H](CC(C)C)c3ccc(Cl)cc32)c1OC (racemic) | 450 | 78 | 
COc1ccccc1[C@H]1CN(CC(=O)N2CCCCC2)C(=O)[C@H](CC(C)C)c2ccc(Cl)cc21 (racemic) | 370 | 2 | 
COc1cccc([C@H]2CN(CC(=O)N3CCC(C(=O)O)CC3)C(=O)[C@@H](CC(C)C)c3ccc(Cl)cc32)c1OC | > 20000 |  | 
CCOC(=O)CN1C[C@H](c2ccccc2Cl)c2cc(Cl)ccc2[C@@H](CC(C)C)C1=O (racemic) | > 20000 |  | 
CC(C)C[C@H]1C(=O)N(CC(=O)O)C[C@H](c2ccccc2)c2cc(Cl)ccc21 (racemic) | 15300 |  | 
